Activity calls are given as the source filed them. The calls are words filed in the database; no cut-off is given here.
Assays:
HUVEC [1] = assay: Antiangiogenic activity in HUVEC assessed as inhibition of VEGF-induced capillary like tube formation at 5 uM preincubated with VEGF for 20 mins followed by compound addition measured after 6 hrs by matrigel based tube formation assay relative to control; format: functional; conditions: Homo sapiens
Method in brief: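 Matrigel (100 μL) set 1 h at 37°C; 2×10⁴ HUVECs in M200 with 10% FBS added per well plus 10 ng/mL VEGF; compound added after 20 min; incubated 6 h at 37°C, then capillary-like structures photographed.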

Aorta = assay: Inhibition of VEGF-induced capillary sprouting in Sprague-Dawley rat aortic ring at 20 uM treated for every 3 days for 7 days measured on day 7 by inverted microscopy relative to control; format: functional
Method in brief: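 Aortas from anesthetized Sprague-Dawley rats cut into 1-mm rings and embedded in Matrigel for 1 h at 37°C. Rings starved 1 day, then cultured in opti-MEM with 2.5% FBS and 30 ng/mL VEGF plus compound. Treatment renewed every 3 days for 7 days. Sprouting imaged on day 7 by inverted microscopy.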

[2] = Induction of apoptosis in VEGF-stimulated HUVEC assessed as viable cells at 1 uM after 24 hrs by Annexin V-FITC/propidium iodide staining based flow cytometric analysis (reference value: 69.6%); format: cell-based; conditions: human, read-out: Activity
Method in brief: (§1)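 HUVECs plated at 5×10^5 per well and treated 24 h with 1, 5, 10 or 20 μM. Detached and adherent cells were pooled, washed in ice-cold PBS and resuspended in fresh medium. 1×10^5 cells were stained with annexin-V-FITC in annexin-V buffer for 20 min in the dark, then PI (50 μg/mL) was added. Read-out by flow cytometry.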

HUVEC [3] = assay: Induction of apoptosis in VEGF-stimulated HUVEC assessed as necrotic cells at 1 uM after 24 hrs by Annexin V-FITC/propidium iodide staining based flow cytometric analysis (reference value: 12.1%); format: cell-based; conditions: human; method in brief: as §1
[4] = Induction of apoptosis in VEGF-stimulated HUVEC assessed as viable cells at 10 uM after 24 hrs by Annexin V-FITC/propidium iodide staining based flow cytometric analysis (reference value: 69.6%); format: cell-based; conditions: human, read-out: Activity; method in brief: as §1
[5] = Induction of apoptosis in VEGF-stimulated HUVEC assessed as viable cells at 20 uM after 24 hrs by Annexin V-FITC/propidium iodide staining based flow cytometric analysis (reference value: 69.6%); format: cell-based; conditions: human, read-out: Activity; method in brief: as §1
HT-29 [6] = assay: Induction of apoptosis in human HT-29 cells assessed as early apoptotic cells at 1 uM after 24 hrs by Annexin V-FITC/propidium iodide staining based flow cytometric analysis (reference value: 1.9%); format: cell-based; conditions: ht-29, 24 h
HT-29 [7] = assay: Induction of apoptosis in human HT-29 cells assessed as early apoptotic cells at 10 uM after 24 hrs by Annexin V-FITC/propidium iodide staining based flow cytometric analysis (reference value: 1.9%); format: cell-based; conditions: ht-29, 24 h
[8] = Induction of apoptosis in human HT-29 cells assessed as viable cells at 5 uM after 72 hrs by Annexin V-FITC/propidium iodide staining based flow cytometric analysis (reference value: 81.1%); format: cell-based; conditions: read-out: Activity
[9] = target: Vascular endothelial growth factor receptor 2 (Homo sapiens) (UniProt P35968); assay: Inhibition of VEGFR2 in VEGF-stimulated HUVEC assessed as downregulation of STAT3 phosphorylation at Tyr705 residue at 1 to 10 uM pre-incubated for 2 hrs followed by VEGF stimulation and measured after 15 mins by Western blot analysis; format: cell-based
Sequence of Vascular endothelial growth factor receptor 2 (Homo sapiens) (P35968 whole entry): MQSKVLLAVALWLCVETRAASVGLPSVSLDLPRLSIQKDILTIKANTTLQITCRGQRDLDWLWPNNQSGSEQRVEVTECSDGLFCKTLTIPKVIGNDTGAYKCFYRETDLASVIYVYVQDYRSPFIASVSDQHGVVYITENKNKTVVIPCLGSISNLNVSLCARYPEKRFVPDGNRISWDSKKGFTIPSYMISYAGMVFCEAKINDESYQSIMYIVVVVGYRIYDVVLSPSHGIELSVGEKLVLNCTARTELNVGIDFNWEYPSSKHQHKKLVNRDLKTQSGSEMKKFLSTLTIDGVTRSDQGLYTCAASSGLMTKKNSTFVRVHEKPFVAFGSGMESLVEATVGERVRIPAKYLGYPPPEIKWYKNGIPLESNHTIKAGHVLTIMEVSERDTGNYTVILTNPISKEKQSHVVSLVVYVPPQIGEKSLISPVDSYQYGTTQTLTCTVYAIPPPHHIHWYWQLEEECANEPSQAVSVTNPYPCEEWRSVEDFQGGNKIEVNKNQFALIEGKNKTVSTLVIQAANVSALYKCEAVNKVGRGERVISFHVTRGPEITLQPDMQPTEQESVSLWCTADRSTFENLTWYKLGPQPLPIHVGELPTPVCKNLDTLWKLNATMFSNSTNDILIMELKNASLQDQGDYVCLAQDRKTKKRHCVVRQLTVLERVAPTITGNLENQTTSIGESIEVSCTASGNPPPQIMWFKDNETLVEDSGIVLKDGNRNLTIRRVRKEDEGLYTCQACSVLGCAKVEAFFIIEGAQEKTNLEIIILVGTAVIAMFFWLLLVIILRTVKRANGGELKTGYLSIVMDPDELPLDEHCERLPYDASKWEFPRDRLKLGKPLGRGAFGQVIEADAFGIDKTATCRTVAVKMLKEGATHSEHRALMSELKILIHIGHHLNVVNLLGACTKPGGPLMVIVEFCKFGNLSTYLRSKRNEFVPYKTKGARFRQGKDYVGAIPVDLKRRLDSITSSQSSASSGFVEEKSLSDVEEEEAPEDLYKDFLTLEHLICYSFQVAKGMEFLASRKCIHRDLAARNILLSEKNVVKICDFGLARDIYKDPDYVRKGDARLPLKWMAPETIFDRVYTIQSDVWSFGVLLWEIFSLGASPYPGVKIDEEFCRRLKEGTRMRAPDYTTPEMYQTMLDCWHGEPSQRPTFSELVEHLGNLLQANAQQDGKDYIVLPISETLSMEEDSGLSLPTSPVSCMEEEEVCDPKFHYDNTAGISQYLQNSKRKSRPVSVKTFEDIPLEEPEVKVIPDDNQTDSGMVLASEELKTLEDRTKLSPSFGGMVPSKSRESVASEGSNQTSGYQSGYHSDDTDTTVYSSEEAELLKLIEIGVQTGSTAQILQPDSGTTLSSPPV

HUVEC [10] = assay: Effect on total Src expression in VEGF-induced HUVEC at 1 to 20 uM pre-incubated for 2 hrs followed by VEGF stimulation and measured after 15 mins by Western blot analysis; format: ADME, cell-based; conditions: human, 0.25 h
Method in brief: (§2)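 HUVECs serum-starved overnight, pretreated with compound (methods: 1, 2.5, 5, 10 μM for 2 h; legend: 1, 5, 10, 20 μM for 1.5 h), then VEGF 50 ng/mL (methods: VEGF165, 15 min; legend: 30 min); lysates equalized by Bradford, ~20 μg protein resolved on gradient SDS-PAGE, immunoblotted, ECL detection.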

HUVEC [11] = assay: Effect on total STAT3 expression in VEGF-induced HUVEC at 1 to 20 uM pre-incubated for 2 hrs followed by VEGF stimulation and measured after 15 mins by Western blot analysis; format: ADME, cell-based; conditions: human, 0.25 h; method in brief: as §2
HUVEC [12] = assay: Inhibition of Akt/mTOR signalling in VEGF-induced HUVEC assessed as reduction in P70S6K phosphorylation at Thr389 residue pre-incubated for 1.5 hrs followed by VEGF stimulation and measured after 30 mins by Western blot analysis; format: cell-based; conditions: Homo sapiens
Method in brief: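 HUVECs were starved overnight, pretreated 1.5 h with 1, 5, 10 or 20 μM, then stimulated with VEGF (50 ng/mL) for 30 min. Lysates were equalized by Bradford assay, about 20 μg protein was resolved on gradient SDS-PAGE and immunoblotted with phospho-specific antibodies. Detection by HRP secondary antibodies and ECL.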

[13] = target: Mitogen-activated protein kinase 3 (Homo sapiens) (UniProt P27361); assay: Inhibition of ERK1 (unknown origin) at 10 uM using myelin basic protein as substrate in presence of [gamma-33P]-ATP by scintillation counting analysis relative to control
Sequence of Mitogen-activated protein kinase 3 (Homo sapiens) (P27361 whole entry): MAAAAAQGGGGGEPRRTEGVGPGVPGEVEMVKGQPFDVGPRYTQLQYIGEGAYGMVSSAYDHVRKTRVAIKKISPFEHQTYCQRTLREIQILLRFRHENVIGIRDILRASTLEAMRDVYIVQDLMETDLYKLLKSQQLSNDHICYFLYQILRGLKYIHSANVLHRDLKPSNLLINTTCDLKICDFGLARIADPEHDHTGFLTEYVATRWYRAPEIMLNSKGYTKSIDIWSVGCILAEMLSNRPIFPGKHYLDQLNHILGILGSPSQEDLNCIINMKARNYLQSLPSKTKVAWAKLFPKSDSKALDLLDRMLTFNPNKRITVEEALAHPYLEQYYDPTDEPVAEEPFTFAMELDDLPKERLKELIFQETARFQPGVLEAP
Method in brief: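 Radiometric kinase panel run by a contract lab. Kinase (5–10 mU) in 25 mM Tris pH 7.5, 0.02 mM EGTA, 0.66 mg/mL myelin basic protein, magnesium acetate and [γ-33P]-ATP (about 500 cpm/pmol). Started with Mg-ATP mix, 40 min at room temperature, stopped with 3% phosphoric acid. Spotted on P30 filters, washed in 75 mM phosphoric acid and methanol, scintillation counted. Mean ± SD of three independent experiments.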

HT-29 [14] = assay: Antitumor activity against human HT-29 cells xenografted in mouse assessed as reduction in tumour volume at 60 mg/kg, po administered every other day for 3 weeks and measured at 20 days post-treatment relative to control; format: functional; conditions: HT-29, po
[15] = Toxicity in mouse xenografted with human HT-29 cells assessed as body weight at 20 to 60 mg/kg, po administered every other day for 3 weeks; format: organism-based; conditions: in vivo, 504 h
Method in brief: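 HT29 cells implanted subcutaneously in the right flank of nude mice. At about 100 mm³, mice were randomized to vehicle (0.9% NaCl) or oral compound at 20, 40 and 60 mg/kg, with sunitinib at 40 mg/kg as reference. Body weight and tumor size recorded every other day.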

HT-29 [16] = assay: Antiangiogenic activity against human HT-29 cells xenografted in mouse assessed as reduction in formation of new blood vessels in tumour at 20 to 60 mg/kg, po administered every other day for 3 weeks measured at 20 days post-treatment; format: functional, organism-based
HT-29 [17] = assay: Antitumor activity against human HT-29 cells xenografted in mouse assessed as large areas of late apoptotic and necrotic cells in tumor at 20 to 60 mg/kg, po administered every other day for 3 weeks and measured at 20 days post treatment by H and E staining based assay; format: functional, organism-based
HT-29 [18] = assay: Downregulation of MMP9 expression in human HT-29 cells after 24 hrs by immunoblot analysis; format: functional, cell-based
HT-29 [19] = assay: Antiangiogenic activity against human HT-29 cells xenografted in mouse assessed as reduction in mean vessel density in tumour at 40 mg/kg, po administered for 7 days measured at 20 days post-treatment; format: functional, organism-based
HUVEC [20] = assay: Antimigratory activity in HUVEC assessed as reduction in VEGF-induced cell migration at 1 to 2.5 uM by wound healing assay; conditions: Homo sapiens, TDE = time-dependent effect

Compound `COc1ccc(NC(=O)c2cccc(/C=C3\CC(=O)N(c4ccc(C)cc4)C3=O)c2)cc1` has an inhibition at 5 µM (HUVEC [1]) of 80%, an inhibition at 20 µM (Aorta) of 95% and a viability at 24 h, 1 µM [2] of 72.6%. For the same compound, the Activity (HUVEC [3]) was 6.2%, the viability at 24 h, 10 µM [4] was 72% and the viability at 24 h, 20 µM [5] was 74.5%. For the same compound, the Activity (HT-29 [6]) was 1.3%, the Activity (HT-29 [7]) was 1.5% and the viability at 72 h, 5 µM [8] was 76.9%. The inhibition [9] was “Active”, the Activity (HUVEC [10]) was “Not Active” and the Activity (HUVEC [11]) was “Not Active”. For the same compound, the inhibition (HUVEC [12]) was “Dose-dependent effect”, the inhibition [13] was 50 to 70% and the inhibition in vivo at 60 mg/kg (HT-29 [14]) was 53.5%. The Activity [15] was “Non-Toxic”, the inhibition (HT-29 [16]) was “Active” and the Activity (HT-29 [17]) was “Active”. For the same compound, the inhibition (HT-29 [18]) was “Dose-dependent effect”, the inhibition (HT-29 [19]) was “Active” and the inhibition (HUVEC [20]) was “Tde”.
